Here are results for 98 compounds from ChEMBL document CHEMBL4513216, “Probing the Open Global Health Chemical Diversity Library for Multistage-Active Starting Points for Next-Generation Antimalarials” (ACS Infect Dis, 2020).

SMILES strings stand for the structures.

The nature of the data set: Toxicity liver stage against HepG2, at 10uM. It is filed as cell-based. The arrangement: test concentration 10 uM, cell line HepG2-A16-CD81EGFP. The note with it: human, HepG2-A16-CD81EGFP cells; read-out: INHIBITION
The method, boiled down:
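Uninfected HepG2-A16-CD81EGFP cells, 3 × 10^3 per well, 1536-well, plated on prespotted compound at 10 μM final, parasite-free screening media added to match infected plates; puromycin 10 μM positive, DMSO 0.5% negative; run in parallel with 48 h PbLuc assay at 37 °C, 5% CO2; viability by CellTiter-Glo luminescence, normalized to controls.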
For `COC(=O)c1cccc2nc([C@H]3CCN(CC(C)C)C3)oc12`, the cytotoxicity at 10 µM was -2.13%.

`CCS(=O)(=O)c1ccc2oc([C@H]3CCN(CC4CCCCC4)C3)nc2c1`: the cytotoxicity at 10 µM amounted to 41%.

For `COc1cc(OC)c2c(=O)oc(CC(O)CC(C)=O)cc2c1` (stereo not drawn), the cytotoxicity at 10 µM came out at 5.73%.

On to `Cc1nn2cnnc2c(C)c1CCC(=O)Nc1nc2c(s1)CCC2`, for which the cytotoxicity at 10 µM was -0.674%.

As to `Cc1cc(C(=O)Nc2nc3c(s2)CN(S(=O)(=O)C2CC2)CC3)c(C)o1`, the cytotoxicity at 10 µM is 22.7%.

Consider `CC(=O)N1CCC2(CCCN(S(=O)(=O)c3ccccc3)C2)C1` (stereo not drawn), for which the cytotoxicity at 10 µM is 0.169%.

Take `Cc1ccc(C(=O)N2CCC3(CCC(C(=O)NCC4CC4)O3)CC2)o1` (stereo not drawn): the cytotoxicity at 10 µM is 6.85%.

As for `CC(=O)N1CC2(CCN(C(=O)CO)CC2)c2cc(C)ccc21`, the cytotoxicity at 10 µM came out at 9.37%.

For `Cc1cccc(S(=O)(=O)N2CCCC3(CCCN3S(C)(=O)=O)C2)c1` (stereo not drawn), the cytotoxicity at 10 µM turned out to be 7.28%.

For `Cc1csc([C@H]2C[C@@H]3CCN(Cc4cnn(C)c4)C[C@H]3O2)n1`, the cytotoxicity at 10 µM was -3.9%.

For the compound `O=C1CC(c2ccc(C(=O)O)cc2)c2ncn(-c3cccc(Cl)c3)c2N1` (stereo not drawn), the cytotoxicity at 10 µM is -2.17%.

For `O=C(Cc1ccsc1)N1CCn2cc(CN3CCCC3)nc2C1`, the cytotoxicity at 10 µM was -14.2%.

For `NC(=O)c1nc(-c2ccc(Cl)cc2Cl)oc1N`, the cytotoxicity at 10 µM stood at 2.66%.

As to `CSc1nsc(NC(=O)c2cc(C3CC3)nn2C)n1`, the cytotoxicity at 10 µM worked out at 6.86%.

Turning to `COc1ccc(C)cc1C1(CNc2cncc(Cl)n2)CCOCC1`, the cytotoxicity at 10 µM worked out at 7.07%.

As to `COc1ccnc(N(C)Cc2csc(C)n2)n1`, the cytotoxicity at 10 µM was -2.62%.

With `CC(C(=O)N(C)Cc1ccco1)n1cncn1` (stereo not drawn), the cytotoxicity at 10 µM amounted to 4.4%.

For the compound `O=C(NCCOc1cccc(Cl)c1Cl)N1CCC2(CC1)OCCO2`, the cytotoxicity at 10 µM was -3.36%.

As for `CC(C)(C)c1noc(CCCC(=O)N2CCNC(=O)C2)n1`, the cytotoxicity at 10 µM is -4.28%.

`CSc1ccc(NCC(=O)NCC2CC2)cc1F`: the cytotoxicity at 10 µM was 0.936%.

Regarding `O=C(NS(=O)(=O)Cc1cc(-c2ccccc2)no1)C1CCOCC1`, the cytotoxicity at 10 µM is -2.85%.

For `Cc1ccc(-c2cc(C(=O)NCCN3CCOCC3)n[nH]2)s1`, the cytotoxicity at 10 µM was -6.45%.

Regarding `Cc1ccnc(C(NC(=O)c2ncoc2C)C2CC2)n1` (stereo not drawn), the cytotoxicity at 10 µM was 12.7%.

Turning to `Cc1ccc(C(=O)NCCNC(=O)c2cncnc2C)cc1F`, the cytotoxicity at 10 µM was determined as 3.91%.

Take `O=C(NCCNc1ncccn1)NCc1cccc(OC(F)F)c1`: the cytotoxicity at 10 µM was -2.64%.

With `Cn1nc(CC(C)(C)C)cc1NC(=O)c1ccc(CNC(N)=O)cc1`, the cytotoxicity at 10 µM was -1.78%.

`Cc1ccsc1CN(C)C(=O)c1ccc(N2CCOCC2)c(F)c1`: the cytotoxicity at 10 µM turned out to be 11.1%.

For `Cc1ccc(-c2ccsc2C(=O)NC2CCS(=O)(=O)C2)cc1` (stereo not drawn), the cytotoxicity at 10 µM is 1.07%.

On to `COc1ccc(NC(=O)NC(C)Cn2cccn2)cn1` (stereo not drawn), for which the cytotoxicity at 10 µM is -5.72%.

In the case of `CC(C)CC(CCO)CNC(=O)N1CC(C)(C)C1(C)C` (stereo not drawn), the cytotoxicity at 10 µM is -2.48%.

Turning to `COCCc1noc(CN2CCCc3cccc(OC)c32)n1`, the cytotoxicity at 10 µM was 5.52%.

Consider `Cc1cnn(C2CCCN(C(=O)c3c(C)oc4nc[nH]c(=O)c34)C2)c1` (stereo not drawn), for which the cytotoxicity at 10 µM was -6.62%.

As to `Cn1ccc(CNC(=O)N2CCCC3(C2)OCCO3)c1`, the cytotoxicity at 10 µM amounted to 7.6%.

As for `O=C1CCCc2[nH]c(=O)c(C(=O)N(CC3CCCCC3)C3CC3)cc21`, the cytotoxicity at 10 µM was -2.56%.

`CCCNC(=O)c1[nH]nc(C2CC2)c1Br`: the cytotoxicity at 10 µM is -0.587%.

As for `CN(Cc1cnccn1)C(=O)Nc1cc(F)cc(N2CCCC2)c1`, the cytotoxicity at 10 µM came out at 1.8%.

Turning to `CN1CCc2c(NC(=O)NCc3ccccc3Cl)cccc21`, the cytotoxicity at 10 µM is 3.65%.

`CN1CCCN(C(=O)c2ccn3ccnc3c2)CC1`: the cytotoxicity at 10 µM was -2.38%.

As for `COCCNC(=O)N1CCN(C(=O)Cc2ccccc2F)CC1`, the cytotoxicity at 10 µM was -8.85%.

With `CC(C)c1nnc2n1CCN(Cc1nc3c(F)cccc3[nH]1)C2`, the cytotoxicity at 10 µM is -9.14%.

With `Cc1ncsc1C(=O)OCCN1CCCCCC1=O`, the cytotoxicity at 10 µM is -4.27%.

Turning to `Cc1nc(COc2ccc(S(=O)(=O)N(C)C)cc2)sc1C`, the cytotoxicity at 10 µM is -1.13%.

Turning to `CSCC(C)(O)CNC(=O)c1ccc(Br)cc1F` (stereo not drawn), the cytotoxicity at 10 µM turned out to be 0.537%.

On to `COC(=O)c1sccc1NC(=O)C1CCCN1C(=O)c1ccco1` (stereo not drawn), for which the cytotoxicity at 10 µM was found to be 20.3%.

Regarding `O=C(NCCCn1cccn1)C1(c2ccc(Br)cc2)CC1`, the cytotoxicity at 10 µM was -0.0323%.

As to `N#Cc1ccc(CNCC(C(=O)N2CCOCC2)c2ccccc2)cc1` (stereo not drawn), the cytotoxicity at 10 µM is -11.9%.

As for `O=C(CC1COCCN1)N1CCC2(CCc3ccccc32)CC1` (stereo not drawn), the cytotoxicity at 10 µM is -148%.

In the case of `O=C(NCC1COCCO1)c1csc(Cc2ccccc2)n1` (stereo not drawn), the cytotoxicity at 10 µM is -0.857%.

Turning to `CCOc1ccccc1-n1c(CNC)n[nH]c1=O`, the cytotoxicity at 10 µM was -2.98%.

For the compound `CC(C)n1cnnc1CN1CCC2(CCCN(C3CCCCC3)C2=O)C1` (stereo not drawn), the cytotoxicity at 10 µM was -123%.

Take `CCc1cc(NCCS(=O)(=O)N(C)C)nc(N2CCOCC2)n1`: the cytotoxicity at 10 µM stood at 1.44%.

`CCn1c(N)nc2cc(C(=O)N3CCCN(C)CC3)cnc21`: the cytotoxicity at 10 µM was -2.43%.

In the case of `Cn1cc(CN(C/C=C/c2ccccc2)C2CC2)cn1`, the cytotoxicity at 10 µM is -10.1%.

Take `O=c1n(Cc2ncccn2)nc(C2CCNCC2)n1-c1ccccc1`: the cytotoxicity at 10 µM is -9.62%.

As to `CCC(CO)N(Cc1ccsc1)Cc1cccc(O)c1` (stereo not drawn), the cytotoxicity at 10 µM turned out to be 0.616%.

`COc1cc(C)ccc1OCCN1CC[C@@]2(O)CCNC[C@H]2C1`: the cytotoxicity at 10 µM is -157%.

For the compound `CC(C)SCC(=O)N1CCCn2nc(C(=O)Nc3ccccc3)cc2C1`, the cytotoxicity at 10 µM amounted to 3.19%.

As to `CCn1nc(C)c(CN(CCOC)C(=O)c2ccc(=O)[nH]n2)c1C`, the cytotoxicity at 10 µM is -2.27%.

In the case of `CCCNC(=O)N1CCc2ccc(S(=O)(=O)N3CCCC3)cc2C1`, the cytotoxicity at 10 µM was -12.3%.

For `Cc1ccc(CN2CCN(C(=O)C3CCC3)[C@@H]3CS(=O)(=O)C[C@@H]32)cc1C`, the cytotoxicity at 10 µM amounted to 2.09%.

On to `O=C(c1cccs1)N1CC(Oc2ccccc2Cl)C1`, for which the cytotoxicity at 10 µM is 6.89%.

Take `NC(=O)c1cccc(CC2CCN(C(=O)Cn3cnnn3)C2)c1` (stereo not drawn): the cytotoxicity at 10 µM was found to be 0.557%.

For the compound `Cc1ncc(CC(=O)N2CCCC(COc3ccccc3F)C2)c(=O)[nH]1` (stereo not drawn), the cytotoxicity at 10 µM was -151%.

With `CN(CCc1ccccn1)C(=O)c1cn(CCN2CCNCC2)nn1`, the cytotoxicity at 10 µM was -8.48%.

For `CCc1cnc(NCCSc2cnn[nH]2)nc1`, the cytotoxicity at 10 µM was -10.4%.

As for `Cc1nc(CN2CCCN(c3nccs3)CC2)no1`, the cytotoxicity at 10 µM was -3.62%.

For the compound `CC(C)OCCCNC(=O)CS(=O)(=O)Cc1cccc(Cl)c1`, the cytotoxicity at 10 µM was 5.44%.

In the case of `O=C(CC1CCCCC1)NC1CCCCNC1=O` (stereo not drawn), the cytotoxicity at 10 µM is 6.82%.

`c1ccc(OCCCN2CCOC(CNc3cccnn3)C2)cc1` (stereo not drawn): the cytotoxicity at 10 µM is -0.906%.

With `COc1cccc(-n2nnc(C(=O)N3CCCC(C)C3)c2C)c1` (stereo not drawn), the cytotoxicity at 10 µM is -5.33%.

Consider `CCCNC(=O)C1CCCN(Cc2csc(C(C)(C)C)n2)C1` (stereo not drawn), for which the cytotoxicity at 10 µM was -3.14%.

Consider `CCn1cc(NC(=O)NCC(C)N(C)C2CC2)cn1` (stereo not drawn), for which the cytotoxicity at 10 µM is -3.54%.

For the compound `CCN1CCOC(CNCc2cccc(OCc3ccccn3)c2)C1` (stereo not drawn), the cytotoxicity at 10 µM is -13.4%.

`Cc1ncc2c(n1)CCN(CCCc1nc3ccccc3o1)C2`: the cytotoxicity at 10 µM was -18.7%.

As to `CCn1nc2c(cc1=O)CN(Cc1coc(-c3ccccc3)n1)CC2`, the cytotoxicity at 10 µM was -10.9%.

For `CCc1nc(CN2CCc3c(ncn3C3CC3)C2)cs1`, the cytotoxicity at 10 µM is -1.59%.

For the compound `CC(C1CC1)N(C)C(=O)c1ccc(-n2ncc(C#N)c2N)cc1` (stereo not drawn), the cytotoxicity at 10 µM was 3.51%.

On to `Cc1cnn(CC2CCCN2C(=O)c2cccc(F)c2F)c1` (stereo not drawn), for which the cytotoxicity at 10 µM was -1.3%.

`CCCc1nc(C)c(C(=O)NCCN2CCOCC2)s1`: the cytotoxicity at 10 µM was -7.75%.

On to `c1cnn(CCN2CCOC(Cn3cccn3)C2)c1` (stereo not drawn), for which the cytotoxicity at 10 µM was -10.3%.

Regarding `Cc1nn(C)c(Cl)c1C1CCCN1C(=O)c1ccnc(N(C)C)c1` (stereo not drawn), the cytotoxicity at 10 µM is -6.73%.

For the compound `Cc1nc(C)c(C(=O)N2CCCN(Cc3cnn(C)c3)CC2)s1`, the cytotoxicity at 10 µM was -9.58%.

For the compound `Cc1nnc(N2CCC(NS(C)(=O)=O)CC2)c(C#N)c1C`, the cytotoxicity at 10 µM is -5.13%.

On to `CC(C)(C)c1cc(C(=O)NCCn2nc3ccccn3c2=O)[nH]n1`, for which the cytotoxicity at 10 µM is -29.5%.

With `CC(c1nc(C2CC2)no1)N1CCN(Cc2cccnc2)CC1` (stereo not drawn), the cytotoxicity at 10 µM was -6.18%.

Turning to `CN(C)CC1CN(Cc2cccc(C#N)c2)Cc2nccn2C1` (stereo not drawn), the cytotoxicity at 10 µM was -124%.

Turning to `Cc1ccc2c(n1)N(CC1CC1)CCN(S(=O)(=O)C1CC1)C2`, the cytotoxicity at 10 µM was found to be 12.4%.

In the case of `CN(C)C(=O)N1CCC2(CC1)CN(CC1CC1)CC21CCNC1=O` (stereo not drawn), the cytotoxicity at 10 µM amounted to 3.67%.

Turning to `O=C(Cc1cccnc1)N1CCCC2(CCN(C3CCOCC3)C2)C1` (stereo not drawn), the cytotoxicity at 10 µM is -1.45%.

In the case of `COc1c(CNC2CCCOc3ccc(F)cc32)c(C)nn1C` (stereo not drawn), the cytotoxicity at 10 µM was 1.51%.

`CCN(C)c1ncnc2c1CCN(C(=O)N(C)C)CC2`: the cytotoxicity at 10 µM is -0.0197%.

As for `O=S(=O)(C1CC1)N1C[C@@H]2CN(Cc3ccoc3)CCO[C@@H]2C1`, the cytotoxicity at 10 µM was -142%.

With `c1cn(-c2cncc(C3CCNCC3)n2)cn1`, the cytotoxicity at 10 µM is -32.5%.

For the compound `Cc1ccc(C(=O)N2CCc3ncnc(-c4cnn(C)c4)c3CC2)cn1`, the cytotoxicity at 10 µM amounted to 7.83%.

As for `CCN1CCOCC2(CCCN(C(=O)c3ccccc3F)C2)C1` (stereo not drawn), the cytotoxicity at 10 µM was -4.9%.

Regarding `Cc1ccc(CN2CCC3(CC2)CC(CC(=O)NC(C)C)CO3)s1` (stereo not drawn), the cytotoxicity at 10 µM was -1.72%.

`O=C(c1ccccn1)N1CC[C@H]2[C@H]1CCN2S(=O)(=O)C1CC1`: the cytotoxicity at 10 µM was -123%.

For `CC(C)OC(=O)N1C[C@@H]2CC[C@H]1CN(C(=O)c1ccccc1)C2`, the cytotoxicity at 10 µM was determined as 0.608%.
